The species entered for the first experiment is Homo sapiens. Put plainly: Inhibition of platelet aggregation in human platelet rich plasma(h-PRP) induced by adenosine 5-diphosphate (ADP). The format is functional.
Conditions: not given
The essentials:
(§1)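 ADP-induced aggregation of human platelet-rich plasma, measured in vitro. Plasma came from at least two donors. IC50 was read from the inhibition of aggregation.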
As for `CCOC(=O)COC1CCN(C(=O)[C@H](C)NC(=O)c2ccc(C(=N)N)cc2)CC1`, half-maximal inhibition (IC50) required 0.5 µM. That is a sub-micromolar value.
On the same count and under the same terms, with `CCOC(=O)NC(=N)c1ccc(C(=O)N(C)CC(=O)c2ccc(OCC(=O)OC(C)C)c(OCC(=O)OC(C)C)c2)cc1` the figure was more than 100 µM.
On the same count and under the same terms, with `CCOC(=O)NC(=N)c1ccc(C(=O)N[C@@H](Cc2ccc(OC(C)=O)cc2)C(=O)N2CCC(OCC(=O)OC(C)C)CC2)cc1` the figure was more than 100 µM.
`COC(=O)COc1ccc(C(=O)CN(C)C(=O)c2ccc(C(=N)NO)cc2)cc1OCC(=O)OC` displayed a half-inhibitory concentration (IC50) of more than 100 µM.
Still for that read-out and setting: next, `CCOC(=O)NC(=N)c1ccc(C(=O)N[C@@H](Cc2ccc(O)cc2)C(=O)N2CCC(OCC(=O)O)CC2)cc1`: 1.95 µM; `CC(C)OC(=O)OC(C)OC(=O)COC1CCN(C(=O)[C@H](C)NC(=O)c2ccc(C(=N)NO)cc2)CC1` (stereo not given in full): more than 60 µM; `CCOC(=O)COC1CCN(C(=O)[C@H](Cc2ccc(O)cc2)NC(=O)c2ccc(C(=N)N)cc2)CC1`: 0.063 µM.
The same measure, in the same setting: with `CCOC(=O)COC1CCN(C(=O)[C@H](Cc2ccc(O)cc2)NC(=O)c2ccc(C(=N)NO)cc2)CC1` the figure was more than 100 µM.
Same read-out and setting: next, `CC(C)OC(=O)COc1ccc(C(=O)CN(C)C(=O)c2ccc(C(=N)N)cc2)cc1OCC(=O)OC(C)C`: 0.345 µM; `C[C@H](NC(=O)c1ccc(C(=N)NO)cc1)C(=O)N1CCC(OCC(=O)O)CC1`: 13.8 µM; `CCCCOC(=O)NC(=N)c1ccc(C(=O)N[C@@H](C)C(=O)N2CCC(OCC(=O)OCC)CC2)cc1`: more than 100 µM.
Regarding `C[C@H](NC(=O)c1ccc(C(=N)N)cc1)C(=O)N1CCC(OCC(=O)O)CC1` [RO-44-3888], half-maximal inhibition (IC50) was put at 0.038 µM.
The molecule `CCOC(=O)COC1CCN(C(=O)[C@H](Cc2ccc(O)cc2)NC(=O)c2ccc(C(N)=NC(=O)OCC)cc2)CC1` showed an IC50 of 39.8 µM.
Still for that read-out and setting: next, `CN(CC(=O)c1ccc(OCC(=O)O)c(OCC(=O)O)c1)C(=O)c1ccc(C(=N)N)cc1`: 0.051 µM.

The species named for a further experiment is Homo sapiens. Put plainly: Inhibition of platelet aggregation of human platelet rich plasma(h-PRP) induced by adenosine 5-diphosphate (ADP).(oral activity in mice). The class given is functional. The conditions noted are these: read-out: ID50 (the source's name). The essentials: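 Mice got about 100 mg/kg orally, suspended in 10% gelatin (particle <1 µm); one mouse was killed at 1 h and one at 3 h for plasma. Serial dilutions of plasma (100 µL) were mixed with 300 µL human PRP and aggregated with 10 µM ADP (final). Dose divided by the IC50 dilution factor gave ID50; 1 h and 3 h values pooled, mean ± SEM.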
For the molecule `CCOC(=O)COC1CCN(C(=O)[C@H](C)NC(=O)c2ccc(C(=N)N)cc2)CC1`, the ED50 came to 1.8 mg/kg.
With `CCOC(=O)NC(=N)c1ccc(C(=O)N(C)CC(=O)c2ccc(OCC(=O)OC(C)C)c(OCC(=O)OC(C)C)c2)cc1`, the ED50 came to 1.4 mg/kg.
The same measure, in the same setting: with `CCOC(=O)NC(=N)c1ccc(C(=O)N[C@@H](Cc2ccc(OC(C)=O)cc2)C(=O)N2CCC(OCC(=O)OC(C)C)CC2)cc1` the figure was 0.9 mg/kg; with `COC(=O)COc1ccc(C(=O)CN(C)C(=O)c2ccc(C(=N)NO)cc2)cc1OCC(=O)OC`, 0.7 mg/kg; with `CCOC(=O)NC(=N)c1ccc(C(=O)N[C@@H](Cc2ccc(O)cc2)C(=O)N2CCC(OCC(=O)O)CC2)cc1`, 10.7 mg/kg.
Still for that read-out and setting: next, `CC(C)OC(=O)OC(C)OC(=O)COC1CCN(C(=O)[C@H](C)NC(=O)c2ccc(C(=N)NO)cc2)CC1` (stereo not given in full): 0.34 mg/kg; `CCOC(=O)COC1CCN(C(=O)[C@H](Cc2ccc(O)cc2)NC(=O)c2ccc(C(=N)N)cc2)CC1`: 6.9 mg/kg; `CCOC(=O)COC1CCN(C(=O)[C@H](Cc2ccc(O)cc2)NC(=O)c2ccc(C(=N)NO)cc2)CC1`: 2.6 mg/kg.
For the molecule `CC(C)OC(=O)COc1ccc(C(=O)CN(C)C(=O)c2ccc(C(=N)N)cc2)cc1OCC(=O)OC(C)C`, the ED50 is 11 mg/kg.
For the molecule `C[C@H](NC(=O)c1ccc(C(=N)NO)cc1)C(=O)N1CCC(OCC(=O)O)CC1`, the ED50 is 5.1 mg/kg.
Still for that read-out and setting: next, `N=C(N)c1ccc(C(=O)N[C@@H](Cc2ccc(O)cc2)C(=O)N2CCC(OCC(=O)O)CC2)cc1` [LAMIFIBAN]: 8.5 mg/kg; `CCCCOC(=O)NC(=N)c1ccc(C(=O)N[C@@H](C)C(=O)N2CCC(OCC(=O)OCC)CC2)cc1`: 0.3 mg/kg; `C[C@H](NC(=O)c1ccc(C(=N)N)cc1)C(=O)N1CCC(OCC(=O)O)CC1` [RO-44-3888]: 5.2 mg/kg.
Take `CCOC(=O)COC1CCN(C(=O)[C@H](Cc2ccc(O)cc2)NC(=O)c2ccc(C(N)=NC(=O)OCC)cc2)CC1`: the ED50 was found to be 1.4 mg/kg.
On the same count and under the same terms, next, `CN(CC(=O)c1ccc(OCC(=O)O)c(OCC(=O)O)c1)C(=O)c1ccc(C(=N)N)cc1`: 11.2 mg/kg.

In another experiment the target is Integrin alpha-IIb/beta-3 (Homo sapiens, UniProt P05106+P08514). The experiment can be described thus: Inhibition of FG binding to alpha IIb beta-3 integrin. The class given is protein-complex assay.
Sequence of Integrin alpha-IIb/beta-3 (P05106 27-788 limits assumed): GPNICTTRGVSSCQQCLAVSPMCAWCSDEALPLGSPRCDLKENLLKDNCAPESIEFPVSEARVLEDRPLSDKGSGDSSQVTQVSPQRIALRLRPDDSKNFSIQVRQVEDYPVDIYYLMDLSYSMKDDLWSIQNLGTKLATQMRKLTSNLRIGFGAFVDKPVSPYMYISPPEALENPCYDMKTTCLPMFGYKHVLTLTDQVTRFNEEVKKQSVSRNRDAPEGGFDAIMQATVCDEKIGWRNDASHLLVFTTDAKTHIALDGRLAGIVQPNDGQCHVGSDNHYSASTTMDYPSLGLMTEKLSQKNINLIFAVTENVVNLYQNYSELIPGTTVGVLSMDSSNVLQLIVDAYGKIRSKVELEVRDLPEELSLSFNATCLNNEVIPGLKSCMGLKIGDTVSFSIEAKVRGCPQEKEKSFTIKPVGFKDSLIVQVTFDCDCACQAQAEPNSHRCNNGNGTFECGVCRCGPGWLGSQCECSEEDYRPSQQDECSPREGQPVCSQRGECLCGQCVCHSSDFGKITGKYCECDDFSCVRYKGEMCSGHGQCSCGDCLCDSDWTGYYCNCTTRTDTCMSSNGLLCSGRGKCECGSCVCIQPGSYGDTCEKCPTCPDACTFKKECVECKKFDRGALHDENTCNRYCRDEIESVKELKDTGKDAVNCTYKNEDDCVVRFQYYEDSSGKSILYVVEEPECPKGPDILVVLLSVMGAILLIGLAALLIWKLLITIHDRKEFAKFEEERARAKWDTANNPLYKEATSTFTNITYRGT
Sequence of Integrin alpha-IIb/beta-3 (P08514 32-887 limits assumed): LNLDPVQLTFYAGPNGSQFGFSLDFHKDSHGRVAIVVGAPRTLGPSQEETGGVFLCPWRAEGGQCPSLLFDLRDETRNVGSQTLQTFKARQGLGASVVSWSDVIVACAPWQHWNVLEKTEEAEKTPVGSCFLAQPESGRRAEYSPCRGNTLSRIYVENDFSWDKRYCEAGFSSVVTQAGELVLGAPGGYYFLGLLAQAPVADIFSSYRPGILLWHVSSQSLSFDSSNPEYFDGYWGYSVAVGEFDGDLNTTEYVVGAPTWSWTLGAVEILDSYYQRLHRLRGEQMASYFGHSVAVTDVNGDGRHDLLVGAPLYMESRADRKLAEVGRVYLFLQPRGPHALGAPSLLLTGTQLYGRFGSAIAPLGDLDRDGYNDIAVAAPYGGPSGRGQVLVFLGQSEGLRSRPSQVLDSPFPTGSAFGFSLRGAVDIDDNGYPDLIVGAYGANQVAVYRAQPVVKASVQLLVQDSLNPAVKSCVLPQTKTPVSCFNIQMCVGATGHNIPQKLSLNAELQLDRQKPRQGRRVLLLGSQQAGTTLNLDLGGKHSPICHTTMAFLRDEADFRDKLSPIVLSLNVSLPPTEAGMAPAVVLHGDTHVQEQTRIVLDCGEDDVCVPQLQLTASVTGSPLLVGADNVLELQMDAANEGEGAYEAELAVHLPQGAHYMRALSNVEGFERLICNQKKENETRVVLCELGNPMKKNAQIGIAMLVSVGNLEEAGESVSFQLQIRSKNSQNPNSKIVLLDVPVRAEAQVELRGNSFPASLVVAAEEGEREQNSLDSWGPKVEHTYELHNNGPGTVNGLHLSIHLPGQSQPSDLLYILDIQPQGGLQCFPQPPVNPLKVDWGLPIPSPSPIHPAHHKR
Sequence of Integrin alpha-IIb/beta-3 (P08514 891-1039 limits assumed): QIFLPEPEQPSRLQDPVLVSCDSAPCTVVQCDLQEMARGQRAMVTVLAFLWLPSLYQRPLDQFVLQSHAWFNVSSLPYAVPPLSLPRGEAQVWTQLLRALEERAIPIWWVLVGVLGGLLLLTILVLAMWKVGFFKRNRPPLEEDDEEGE
Conditions: not given
The essentials:
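Binding of fibrinogen to immobilized purified GP IIb-IIIa (αIIbβ3). IC50 was calculated by log-linear regression and is the mean of at least two independent experiments.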
With `CCOC(=O)COC1CCN(C(=O)[C@H](C)NC(=O)c2ccc(C(=N)N)cc2)CC1`, the IC50 amounted to 0.163 µM.
Still for that read-out and setting: next, `CCOC(=O)NC(=N)c1ccc(C(=O)N(C)CC(=O)c2ccc(OCC(=O)OC(C)C)c(OCC(=O)OC(C)C)c2)cc1`: more than 10 µM; `CCOC(=O)NC(=N)c1ccc(C(=O)N[C@@H](Cc2ccc(OC(C)=O)cc2)C(=O)N2CCC(OCC(=O)OC(C)C)CC2)cc1`: more than 10 µM.
The same measure, in the same setting: with `COC(=O)COc1ccc(C(=O)CN(C)C(=O)c2ccc(C(=N)NO)cc2)cc1OCC(=O)OC` the figure was more than 10 µM.
`CCOC(=O)NC(=N)c1ccc(C(=O)N[C@@H](Cc2ccc(O)cc2)C(=O)N2CCC(OCC(=O)O)CC2)cc1` displayed a half-maximal inhibitory concentration (IC50) of 0.09 µM.
Still for that read-out and setting: next, `CC(C)OC(=O)OC(C)OC(=O)COC1CCN(C(=O)[C@H](C)NC(=O)c2ccc(C(=N)NO)cc2)CC1` (stereo not given in full): more than 10 µM; `CCOC(=O)COC1CCN(C(=O)[C@H](Cc2ccc(O)cc2)NC(=O)c2ccc(C(=N)N)cc2)CC1`: 0.051 µM.
For `CCOC(=O)COC1CCN(C(=O)[C@H](Cc2ccc(O)cc2)NC(=O)c2ccc(C(=N)NO)cc2)CC1`, the concentration for half-maximal inhibition (IC50) is more than 10 µM.
Still for that read-out and setting: next, `CC(C)OC(=O)COc1ccc(C(=O)CN(C)C(=O)c2ccc(C(=N)N)cc2)cc1OCC(=O)OC(C)C`: 0.9 µM; `C[C@H](NC(=O)c1ccc(C(=N)NO)cc1)C(=O)N1CCC(OCC(=O)O)CC1`: 0.594 µM.
Consider `N=C(N)c1ccc(C(=O)N[C@@H](Cc2ccc(O)cc2)C(=O)N2CCC(OCC(=O)O)CC2)cc1` [LAMIFIBAN], for which the 50% inhibitory concentration (IC50) is 0.0014 µM.
Still for that read-out and setting: next, `CCCCOC(=O)NC(=N)c1ccc(C(=O)N[C@@H](C)C(=O)N2CCC(OCC(=O)OCC)CC2)cc1`: more than 10 µM; `C[C@H](NC(=O)c1ccc(C(=N)N)cc1)C(=O)N1CCC(OCC(=O)O)CC1` [RO-44-3888]: 0.0019 µM; `CCOC(=O)COC1CCN(C(=O)[C@H](Cc2ccc(O)cc2)NC(=O)c2ccc(C(N)=NC(=O)OCC)cc2)CC1`: more than 8 µM.
The same measure, in the same setting: next, `CN(CC(=O)c1ccc(OCC(=O)O)c(OCC(=O)O)c1)C(=O)c1ccc(C(=N)N)cc1`: 0.0004 µM.

The species entered for a further experiment is Homo sapiens. Put plainly: Compound was tested for inhibition of platelet aggregation of human platelet rich plasma(h-PRP) induced by adenosine 5-diphosphate (ADP). The class given is functional.
Conditions: not given
In a few lines:
as §1
On to `N=C(N)c1ccc(C(=O)N[C@@H](Cc2ccc(O)cc2)C(=O)N2CCC(OCC(=O)O)CC2)cc1` [LAMIFIBAN], for which it took 0.033 µM to reach half-maximal inhibition (IC50). This counts as double-digit nanomolar.

The IC50 is the concentration that gives 50% inhibition.
